Residue numbers refer to the chain shown, from its start. Converted amounts (≈) assume the structure as drawn. The source made the active and inactive calls. The rule behind the calls is not given here.
Tests used:
[1] = target: T1, Penicillin-binding protein 2x (Streptococcus pneumoniae serotype 4 (strain ATCC BAA-334 / TIGR4)) (UniProt P14677); test: Binding affinity to PBP 2x in Streptococcus pneumoniae isolate 909 at 1.1 ng/ml to 1.1 ug /ml
T1 sequence (whole entry): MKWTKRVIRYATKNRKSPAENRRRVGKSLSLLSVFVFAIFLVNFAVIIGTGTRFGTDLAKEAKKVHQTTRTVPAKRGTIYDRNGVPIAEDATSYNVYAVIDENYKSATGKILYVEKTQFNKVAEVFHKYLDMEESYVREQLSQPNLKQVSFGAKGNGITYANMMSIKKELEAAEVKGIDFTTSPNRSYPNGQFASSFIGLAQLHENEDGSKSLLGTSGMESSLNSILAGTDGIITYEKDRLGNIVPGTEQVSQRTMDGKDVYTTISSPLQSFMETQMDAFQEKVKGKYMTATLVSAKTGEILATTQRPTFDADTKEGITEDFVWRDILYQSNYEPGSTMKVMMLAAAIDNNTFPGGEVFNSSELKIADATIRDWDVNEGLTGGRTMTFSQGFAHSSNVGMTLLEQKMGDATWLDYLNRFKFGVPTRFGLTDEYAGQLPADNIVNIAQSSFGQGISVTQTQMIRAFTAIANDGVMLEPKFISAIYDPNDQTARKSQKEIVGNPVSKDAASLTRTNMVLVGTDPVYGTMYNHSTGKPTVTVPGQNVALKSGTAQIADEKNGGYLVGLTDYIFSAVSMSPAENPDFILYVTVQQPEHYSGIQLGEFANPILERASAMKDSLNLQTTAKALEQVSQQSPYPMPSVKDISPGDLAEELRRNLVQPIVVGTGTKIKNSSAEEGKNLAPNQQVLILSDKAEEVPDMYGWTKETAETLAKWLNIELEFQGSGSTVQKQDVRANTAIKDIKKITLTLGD
In short: (§1)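 Cells grown at 37°C without aeration in C medium with 0.2% yeast extract, monitored by nephelometry, harvested at 80 to 100 nephelometry units and resuspended in 20 mM sodium phosphate (pH 7.2) with 0.2% Triton X-100. Lysate aliquots labeled with decreasing Bocillin FL (1.1, 0.36, 0.11, 0.036 μg/ml, onward) for 30 min at 37°C. PBPs were resolved by SDS-PAGE (7.5% resolving gel) and read by fluorescence imaging.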

[2] = target: T2, Penicillin-binding protein 2X (Streptococcus pneumoniae R6) (UniProt P59676); test: Binding affinity to PBP 2x in Streptococcus pneumoniae R6 at 1.1 ng/ml to 1.1 ug /ml; in short: as §1
T2 sequence (whole entry): T1 sequence (whole entry) with T385M

[3] = target: T3, Penicillin-binding protein 1A (Streptococcus pneumoniae serotype 4 (strain ATCC BAA-334 / TIGR4)) (UniProt Q04707); test: Binding affinity to PBP 1a in Streptococcus pneumoniae isolate k-637 at 1.1 ng/ml to 1.1 ug /ml; in short: as §1
T3 sequence (whole entry): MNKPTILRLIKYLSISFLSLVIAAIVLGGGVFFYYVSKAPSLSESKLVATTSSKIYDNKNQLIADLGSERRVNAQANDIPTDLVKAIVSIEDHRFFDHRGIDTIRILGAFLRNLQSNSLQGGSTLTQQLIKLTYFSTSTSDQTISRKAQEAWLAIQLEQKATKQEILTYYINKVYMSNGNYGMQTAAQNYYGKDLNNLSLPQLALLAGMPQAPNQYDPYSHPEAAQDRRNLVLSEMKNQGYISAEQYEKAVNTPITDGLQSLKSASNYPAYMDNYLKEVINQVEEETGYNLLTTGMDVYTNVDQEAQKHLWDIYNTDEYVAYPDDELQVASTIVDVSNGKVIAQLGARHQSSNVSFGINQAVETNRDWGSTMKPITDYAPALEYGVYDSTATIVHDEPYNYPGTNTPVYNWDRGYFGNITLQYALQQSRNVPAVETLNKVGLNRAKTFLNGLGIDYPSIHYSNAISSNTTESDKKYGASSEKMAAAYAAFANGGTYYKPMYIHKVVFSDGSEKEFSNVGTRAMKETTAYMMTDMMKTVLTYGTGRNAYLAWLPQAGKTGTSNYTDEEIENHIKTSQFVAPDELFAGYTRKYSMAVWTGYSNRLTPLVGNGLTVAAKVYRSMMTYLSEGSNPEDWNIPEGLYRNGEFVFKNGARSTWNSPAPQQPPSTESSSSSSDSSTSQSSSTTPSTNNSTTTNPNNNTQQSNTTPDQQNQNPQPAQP

[4] = target: T1, Penicillin-binding protein 2x (Streptococcus pneumoniae serotype 4 (strain ATCC BAA-334 / TIGR4)); test: Binding affinity to PBP 2x in Streptococcus pneumoniae isolate k-421 at 1.1 ng/ml to 1.1 ug /ml; in short: as §1
Streptococcus pneumoniae [5] = test: Antimicrobial activity against Streptococcus pneumoniae isolate 4134 obtained from sputum of patient; assay type: functional
Streptococcus pneumoniae [6] = test: Antimicrobial activity against Streptococcus pneumoniae isolate k-585 obtained from bronchoalveolar lavage fluid of patient; assay type: functional; conditions: isolate k-585, Lung
Streptococcus pneumoniae [7] = test: Antimicrobial activity against Streptococcus pneumoniae isolate 657 obtained from sputum of patient; assay type: functional
Streptococcus pneumoniae [8] = test: Antimicrobial activity against Streptococcus pneumoniae isolate 187 obtained from bronchoalveolar lavage fluid of patient; assay type: functional; conditions: isolate 187, Lung
Streptococcus pneumoniae [9] = test: Antimicrobial activity against Streptococcus pneumoniae isolate 909 obtained from bronchoalveolar lavage fluid of patient; assay type: functional; conditions: isolate 909, Lung
Streptococcus pneumoniae [10] = test: Antimicrobial activity against Streptococcus pneumoniae isolate 2907 obtained from sinusitis of patient; assay type: functional
Streptococcus pneumoniae [11] = test: Antimicrobial activity against Streptococcus pneumoniae isolate k-421 obtained from ear of patient; assay type: functional
Streptococcus pneumoniae [12] = test: Antimicrobial activity against Streptococcus pneumoniae isolate 40 obtained from blood of patient; assay type: functional
Streptococcus pneumoniae [13] = test: Antimicrobial activity against Streptococcus pneumoniae isolate 2904 obtained from blood of patient; assay type: functional
Streptococcus pneumoniae [14] = test: Antimicrobial activity against Streptococcus pneumoniae isolate k-637 obtained from CSF of patient; assay type: functional
Streptococcus pneumoniae [15] = test: Antimicrobial activity against Streptococcus pneumoniae isolate k-598 obtained from bronchoalveolar lavage fluid of patient; assay type: functional; conditions: Lung
Streptococcus pneumoniae [16] = test: Antimicrobial activity against Streptococcus pneumoniae ATCC BAA-343; assay type: functional
Streptococcus pneumoniae [17] = test: Antimicrobial activity against Streptococcus pneumoniae ATCC BAA-612; assay type: functional

| Compound | Activity [1] | Activity [2] | Activity [3] | Activity [4] | MIC (Streptococcus pneumoniae [5]) [µg/mL] | MIC (Streptococcus pneumoniae [6]) [µg/mL] | MIC (Streptococcus pneumoniae [7]) [µg/mL] | MIC (Streptococcus pneumoniae [8]) [µg/mL] | MIC (Streptococcus pneumoniae [9]) [µg/mL] | MIC (Streptococcus pneumoniae [10]) [µg/mL] | MIC (Streptococcus pneumoniae [11]) [µg/mL] | MIC (Streptococcus pneumoniae [12]) [µg/mL] | MIC (Streptococcus pneumoniae [13]) [µg/mL] | MIC (Streptococcus pneumoniae [14]) [µg/mL] | MIC (Streptococcus pneumoniae [15]) [µg/mL] | MIC (Streptococcus pneumoniae [16]) [µg/mL] | MIC (Streptococcus pneumoniae [17]) [µg/mL] |
| --- | --- | --- | --- | --- | --- | --- | --- | --- | --- | --- | --- | --- | --- | --- | --- | --- | --- |
| Cc1cc(C)n2c1C=C1C=CC(CCC(=O)Nc3ccc(OCC(=O)N[C@@H]4C(=O)N5[C@@H]4SC(C)(C)[C@@H]5C(=O)O)cc3)=[N+]1[B-]2(F)F | inactive | inactive | Active | inactive |  |  |  |  |  |  |  |  |  |  |  |  |  |
| CC1(C)S[C@@H]2[C@H](NC(=O)[C@H](N)c3ccc(O)cc3)C(=O)N2[C@H]1C(=O)O [AMOXICILLIN] |  |  |  |  | 1 (≈ 2.74 µM) | 4 (≈ 10.9 µM) | 0.06 (≈ 0.164 µM) | 16 (≈ 43.8 µM) | 8 (≈ 21.9 µM) | 0.25 (≈ 0.684 µM) | 2 (≈ 5.47 µM) | 8 (≈ 21.9 µM) | 2 (≈ 5.47 µM) | 2 (≈ 5.47 µM) | 16 (≈ 43.8 µM) | 2 (≈ 5.47 µM) | 0.12 (≈ 0.328 µM) |
| CO/N=C(\C(=O)N[C@@H]1C(=O)N2C(C(=O)[O-])=C(C[N+]3(C)CCCC3)CS[C@H]12)c1csc(N)n1 [CEFEPIME] |  |  |  |  | 1 (≈ 2.08 µM) | 1 (≈ 2.08 µM) | 0.06 (≈ 0.125 µM) | 2 (≈ 4.16 µM) | 1 (≈ 2.08 µM) | 0.25 (≈ 0.52 µM) | 1 (≈ 2.08 µM) | 1 (≈ 2.08 µM) | 1 (≈ 2.08 µM) | 2 (≈ 4.16 µM) | 8 (≈ 16.6 µM) | 4 (≈ 8.32 µM) | 0.25 (≈ 0.52 µM) |
| CO/N=C(\C(=O)N[C@@H]1C(=O)N2C(C(=O)O)=C(COC(C)=O)CS[C@H]12)c1csc(N)n1 [CEFOTAXIME] |  |  |  |  | 0.5 (≈ 1.1 µM) | 1 (≈ 2.2 µM) | 0.06 (≈ 0.132 µM) | 8 (≈ 17.6 µM) | 2 (≈ 4.39 µM) | 0.25 (≈ 0.549 µM) | 2 (≈ 4.39 µM) | 4 (≈ 8.78 µM) | 4 (≈ 8.78 µM) | 1 (≈ 2.2 µM) | 16 (≈ 35.1 µM) | 4 (≈ 8.78 µM) | 0.06 (≈ 0.132 µM) |
| CO/N=C(\C(=O)N[C@@H]1C(=O)N2C(C(=O)O)=C(CSc3nc(=O)c(O)nn3C)CS[C@H]12)c1csc(N)n1 [CEFTRIAXONE] |  |  |  |  | 0.25 (≈ 0.451 µM) | 0.25 (≈ 0.451 µM) | 0.06 (≈ 0.108 µM) | 4 (≈ 7.21 µM) | 1 (≈ 1.8 µM) | 0.25 (≈ 0.451 µM) | 1 (≈ 1.8 µM) | 4 (≈ 7.21 µM) | 2 (≈ 3.61 µM) | 0.5 (≈ 0.902 µM) | 4 (≈ 7.21 µM) | 4 (≈ 7.21 µM) | 0.06 (≈ 0.108 µM) |
| CO/N=C(\C(=O)N[C@@H]1C(=O)N2C(C(=O)O)=C(COC(N)=O)CS[C@H]12)c1ccco1 [CEFUROXIME] |  |  |  |  | 2 (≈ 4.71 µM) | 2 (≈ 4.71 µM) | 0.12 (≈ 0.283 µM) | > 32 | 8 (≈ 18.9 µM) | 0.25 (≈ 0.589 µM) | 2 (≈ 4.71 µM) | 32 (≈ 75.4 µM) | 16 (≈ 37.7 µM) | 4 (≈ 9.43 µM) | > 32 | 8 (≈ 18.9 µM) | 0.12 (≈ 0.283 µM) |
| C[C@@H](O)[C@H]1C(=O)N2C(C(=O)O)=C(S[C@@H]3CN[C@H](C(=O)N(C)C)C3)[C@H](C)[C@H]12 [MEROPENEM] |  |  |  |  | 0.25 (≈ 0.652 µM) | 0.25 (≈ 0.652 µM) | 0.06 (≈ 0.156 µM) | 0.5 (≈ 1.3 µM) | 0.25 (≈ 0.652 µM) | 0.12 (≈ 0.313 µM) | 0.25 (≈ 0.652 µM) | 0.5 (≈ 1.3 µM) | 0.5 (≈ 1.3 µM) | 0.5 (≈ 1.3 µM) | 0.5 (≈ 1.3 µM) | 0.5 (≈ 1.3 µM) | 0.06 (≈ 0.156 µM) |
| CC1(C)S[C@@H]2[C@H](NC(=O)Cc3ccccc3)C(=O)N2[C@H]1C(=O)O [PENICILLIN G] |  |  |  |  | 2 (≈ 5.98 µM) | 4 (≈ 12 µM) | 0.12 (≈ 0.359 µM) | 8 (≈ 23.9 µM) | 4 (≈ 12 µM) | 0.5 (≈ 1.5 µM) | 2 (≈ 5.98 µM) | 8 (≈ 23.9 µM) | 4 (≈ 12 µM) | 8 (≈ 23.9 µM) | 8 (≈ 23.9 µM) | 8 (≈ 23.9 µM) | 0.12 (≈ 0.359 µM) |

Reference: ChEMBL document CHEMBL1255255, “Highly variable penicillin resistance determinants PBP 2x, PBP 2b, and PBP 1a in isolates of two Streptococcus pneumoniae clonal groups, Poland 23F-16 and Poland 6B-20” (2008)
